In ChEMBL document CHEMBL1152736, “Synthesis and biological testing of thioalkane- and thioarene-spaced bis-beta-D-glucopyranosides” (Bioorg Med Chem, 2009):
Active and inactive are the calls of the source. The calls are words filed in the database; no cut-off is given here.

How the values were obtained:
Assay type in all cases: functional, cell-based
U-937 [1] = experiment: Stimulation of growth of human U937 cells at 25 to 50 uM after 24 hrs
MOLT-3 [2] = experiment: Stimulation of growth of human MOLT3 cells at 25 to 50 uM after 24 hrs
U-937 [3] = experiment: Reduction in viability of human U937 at 75 uM after 24 hrs by MTS assay
Outline: (§1)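 MTS colorimetric assay: 2 × 10⁴ cells in 100 µL RPMI-1640 with 5% FBS, 2 mM L-glutamine and penicillin–streptomycin, with compound or DMSO vehicle for 24 h. MTS reagent then added for 4 h and absorbance read at 490 nm. Mean and SD of three determinations. Comparison with vehicle by Student's t-test.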

MOLT-3 [4] = experiment: Reduction in viability of human MOLT3 cells at 75 uM after 24 hrs by MTS assay; outline: as §1
MOLT-3 [5] = experiment: Induction of apoptosis in human MOLT3 cells at 10 uM after 24 hrs by fluorescence microscopy
Outline: (§2)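 Cells exposed 24 h to DMSO vehicle or test agent at 10–75 µM. Stained with acridine orange; apoptosis scored morphologically by fluorescence microscopy, over 600 cells analyzed. % apoptosis = apoptotic cells / total cells counted × 100. Mean and SD of three determinations. Comparison with vehicle by Student's t-test (MOLT3) or Tukey HSD (U937).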

U-937 [6] = experiment: Induction of apoptosis in human U937 cells at 10 uM after 24 hrs by fluorescence microscopy; outline: as §2
U-937 [7] = experiment: Induction of apoptosis in human U937 cells after 24 hrs by fluorescence microscopy; outline: as §2
MOLT-3 [8] = experiment: Induction of apoptosis in human MOLT3 cells after 24 hrs by fluorescence microscopy; outline: as §2

## C=C(CO[C@@H]1O[C@H](COC(C)=O)[C@@H](OC(C)=O)[C@H](OC(C)=O)[C@H]1OC(C)=O)[S+]([O-])c1cccc([S+]([O-])C(=C)CO[C@@H]2O[C@H](COC(C)=O)[C@@H](OC(C)=O)[C@H](OC(C)=O)[C@H]2OC(C)=O)c1 (stereo partly drawn)
U-937 [1]
  Activity: Active
MOLT-3 [2]
  Activity: Active
U-937 [3]
  Activity: Active
MOLT-3 [4]
  Activity: Active
MOLT-3 [5]
  Activity: inactive
U-937 [6]
  Activity: inactive
U-937 [7]
  Activity: Dose-dependent effect
MOLT-3 [8]
  Activity: Dose-dependent effect
